Each structure is given as a SMILES string.

For series [1], the system named is 4-oxo-4-HPR formation in pooled mouse liver microsomes (MLM). The series can be described thus: Effect of CYP enzyme inhibitors on 4-oxo-4-HPR formation from 4-HPR in MLM. The format is in vitro ADME. The following applies: inhibitor 10 µM, 4-HPR 25 µM, 60 min. Summed up:
(§1)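 Pooled liver microsomes (0.5 mg protein·mL−1) were preincubated 20 min at 37°C, pH 7.4 phosphate buffer, with the NADPH-generating system and a CYP2C8, 2C9 or 3A4 inhibitor or no inhibitor. Then 25 µM substrate was added for 60 min at 37°C. Acetonitrile/internal-standard quench, centrifugation, and HPLC quantitation of 4-oxo product followed. Performed in triplicate.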

Series [2] has as its system 4-oxo-4-HPR formation in pooled human liver microsomes (HLM). The series can be described thus: Effect of CYP enzyme inhibitors on 4-oxo-4-HPR formation from 4-HPR in HLM. The format is in vitro ADME. Particulars: inhibitor 10 µM, 4-HPR 25 µM, 60 min. Summed up:
as §1

The test system of series [3] is CYP3A4. Particulars: inhibits other CYP isoforms at higher concentrations; ref Jia and Liu, 2007; cited from earlier work.
Series [4] can be described thus: 4-HPR and 4-MPR metabolism kinetics in pooled mouse liver microsomes. The following applies: pH 7.4. The format is in vitro ADME. Summed up:
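Pooled mouse liver microsomes at 0.5 mg protein·mL−1 with NADPH-generating solutions in 0.1 M potassium phosphate, pH 7.4, preincubated 20 min at 37°C. Substrate added at a range of concentrations and shaken 60 min at 37°C. Stopped with ice-cold acetonitrile plus internal standard, centrifuged, and supernatant analysed by reverse-phase HPLC. Michaelis–Menten constants for product formation derived.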
(Liver microsomes are a subcellular fraction often used to study metabolism.)

In series [5] the target is human CYP3A4 (Homo sapiens, UniProt P08684). As to the kind of experiment: Formation of 4-oxo-4-HPR from 4-HPR in human CYP3A4 isoenzyme microsomes. The format is in vitro ADME. Particulars: 4-HPR 10 µM, NADPH generating system.
human CYP3A4, sequence (P08684 whole entry): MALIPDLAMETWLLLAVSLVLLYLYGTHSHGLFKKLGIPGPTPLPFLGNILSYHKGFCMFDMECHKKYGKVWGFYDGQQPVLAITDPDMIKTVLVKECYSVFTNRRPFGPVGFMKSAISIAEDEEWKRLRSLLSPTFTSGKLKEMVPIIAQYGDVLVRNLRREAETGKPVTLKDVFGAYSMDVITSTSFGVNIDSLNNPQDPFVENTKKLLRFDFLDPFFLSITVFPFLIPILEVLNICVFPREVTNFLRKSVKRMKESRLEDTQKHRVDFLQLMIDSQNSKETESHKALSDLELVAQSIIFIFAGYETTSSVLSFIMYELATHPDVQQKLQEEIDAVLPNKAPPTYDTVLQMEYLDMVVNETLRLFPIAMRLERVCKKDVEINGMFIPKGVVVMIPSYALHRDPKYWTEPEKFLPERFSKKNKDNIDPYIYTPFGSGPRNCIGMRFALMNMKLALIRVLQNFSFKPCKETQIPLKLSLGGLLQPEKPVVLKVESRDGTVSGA
A short description of series [6]: Plasma levels in nu/nu mice given 4-HPR/LXS with or without ketoconazole. The format is in vivo, athymic nude (nu/nu) mice. Summed up: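 Athymic nude mice, 5–6 weeks old, were gavaged with test compound in lipid-matrix powder slurried in sterile water, 180 mg·kg−1 per day in two divided doses, alone or with ketoconazole at increasing doses. Killed 4 h after the ninth dose. Plasma from isoflurane cardiac-puncture blood, collected in the dark, was analysed by HPLC. Three mice per condition; mean ± SD.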

A short description of series [7]: Plasma levels in NOD/SCID mice given 4-HPR/LXS with or without ketoconazole. It is filed as in vivo. Summed up: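 NOD/SCID mice, 5–6 weeks old, were gavaged with 180 mg·kg−1 per day test compound (lipid-matrix powder slurried in water, two divided doses), alone or with ketoconazole. The dose-ranging arm was sampled 4 h after the ninth dose, the 25 mg·kg−1 arm 4 h after the fifth dose. Light-protected cardiac-puncture plasma was analysed by HPLC. Cohorts of three; mean ± SD.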

A short description of series [8]: Plasma levels in neuroblastoma patients given 4-HPR/LXS oral powder. The format is in vivo. Particulars: human, 595 mg/m2 per day. Summed up: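 Three relapsed/refractory neuroblastoma patients received oral lipid-matrix powder, 595 mg·m−2 per day given twice daily 12 h apart. On day 6 of cycle 1, venous blood was drawn just before the morning dose and every 2 h to 8 h. Samples went into foil-wrapped heparinized tubes, were centrifuged immediately, stored at −80°C and handled in the dark. Plasma was assayed by HPLC.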

Series [9] relates to human cancer cell lines. Particulars: variety of human cancer cell lines in vitro; ref Delia et al., 1993; Mariotti et al., 1994; Kalemkerian et al., 1995; Oridate et al., 1996; O'Donnell et al., 2002; cited from earlier work.
The conditions of series [10]: beagle dogs, single 10 mg/kg dose of the capsules; ref Liu et al., 2007; cited from earlier work.
The conditions of series [11]: paediatric phase I study, neuroblastoma patients; ref Villablanca et al., 2006; cited from earlier work.

For `OC(Cn1cncn1)(Cn1cncn1)c1ccc(F)cc1F` [fluconazole], in [1], the “Reduction of 4-oxo-4-HPR formation from 4-HPR alone” value came out at 40.9%.

`CC(=O)N1CCN(c2ccc(OCC3COC(Cn4ccnc4)(c4ccc(Cl)cc4Cl)O3)cc2)CC1` (stereo not drawn) [ketoconazole]: the “Reduction of 4-oxo-4-HPR formation from 4-HPR alone” value stood at 96.5% in [1] and 33.7% in series [2]. Moreover, the “Concentrations at which specific for CYP3A4” value in series [3] was “up to 1 µM”.

In general, Km refers to the concentration of substrate that gives half-maximal velocity. Turning to `CC1=C(/C=C/C(C)=C/C=C/C(C)=C/C(=O)Nc2ccc(O)cc2)C(C)(C)CCC1` [4-HPR, N-(4-hydroxyphenyl)retinamide], the Km at 60 min in [4] came to 25.8 µM. The “4-oxo-4-HPR concentrations formed from 4-HPR” value in series [5] was “increased in a time-dependent manner”. Moreover, the concentration at 4 h in series [6] (athymic nude (nu/nu), mouse, plasma, oral, 180 mg/kg per day) is 14.5 µM. In addition, the “Increase of plasma level over control (4-HPR without ketoconazole)” value (shortened to “Increase … (4-HPR without ketoconazole)”) in series [6] (nu/nu mice, + ketoconazole 75 mg/kg, P < 0.01) came out at 2.2 fold. Besides, the “Increase … (4-HPR without ketoconazole)” value in series [7] (+ ketoconazole 18.75 mg/kg, P < 0.01) stood at 3.4 fold. Also, the “Increase … (4-HPR without ketoconazole)” value in [7] (+ ketoconazole 25 mg/kg, 4 h after fifth dose, Fig 4C) is “twofold”. In [8], the concentration at 0 h came out at 7.04 ± 4.75 µM, the concentration at 2 h worked out at 9.69 ± 7.3 µM, the concentration at 4 h worked out at 12.8 µM and the concentration at 6 h came to 13.1 ± 8.5 µM. In series [8], the concentration at 8 h stood at 8.55 ± 6.42 µM. Also, in series [9], the “Concentrations exhibiting cytotoxic activity” value is 1 to 10 µM. Further, the Oral bioavailability result in [10] was “approximately 16%”. Further, the Maximum tolerated dose in series [11] is 2450 mg·m^−2 per day.

The values above are taken from publication PMC3144539 (British Journal of Pharmacology, 2011).
